Measured values from ChEMBL document CHEMBL1135531, “Cardiovascular characterization of [1,4]thiazino[3,4-c][1,2,4]oxadiazol-1-one derivatives: selective myocardial calcium channel modulators” (J Med Chem, 2002).

Assays:
Cavia porcellus [1] = organism: Cavia porcellus; experiment: Negative inotropic activity in isolated guinea pig left atrium.; format: functional, Cardiac atrium
Cavia porcellus [2] = organism: Cavia porcellus; experiment: Negative chronotropic activity in isolated guinea pig right atrium.; format: functional, Cardiac atrium
Cavia porcellus [3] = organism: Cavia porcellus; experiment: Effective drug concentration for negative inotropic activity was determined; Range is from 1.34-2.19 (10e-6 M); format: functional, organism-based
Procedure, shortened: (§1)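 Left atria from female guinea pigs (300-400 g) in Tyrode PSS, pH 7.4, 95% O2/5% CO2, 35 °C. Driven at 1 Hz with 0.6-0.8 ms pulses at about 50% threshold voltage; isometric force recorded. Cumulative 0.1-100 µM in DMSO (≤0.3% in bath), each added at steady state. EC50 by Probit log concentration-response analysis (n = 6-8), not calculated when maximum effect <50%.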

Cavia porcellus [4] = organism: Cavia porcellus; experiment: Percent inhibition of calcium-induced contraction on K+-depolarized guinea-pig aortic strip at 5 x 10 e-5M; format: functional; conditions: Aorta
Cavia porcellus [5] = organism: Cavia porcellus; experiment: Effective drug concentration for negative inotropic activity was determined; Range is from 0.61-0.85 (10e-6 M); format: functional; procedure, shortened: as §1
Cavia porcellus [6] = organism: Cavia porcellus; experiment: Effective drug concentration for negative inotropic activity was determined; Range is from 0.55-0.93 (10e-6 M); format: functional; procedure, shortened: as §1
Cavia porcellus [7] = organism: Cavia porcellus; experiment: Effective drug concentration for negative inotropic activity was determined; Range is from 2.35-3.10 (10e-6 M); format: functional; procedure, shortened: as §1
Cavia porcellus [8] = organism: Cavia porcellus; experiment: Effective drug concentration for negative inotropic activity was determined; Range is from 1.02-1.98 (10e-6 M); format: functional; procedure, shortened: as §1
Cavia porcellus [9] = organism: Cavia porcellus; experiment: Effective drug concentration for negative inotropic activity was determined; Range is from 0.41-0.72 (10e-6 M); format: functional; procedure, shortened: as §1
Cavia porcellus [10] = organism: Cavia porcellus; experiment: Effective drug concentration for negative inotropic activity was determined; Range is from 0.70-0.85 (10e-6 M); format: functional
Cavia porcellus [11] = organism: Cavia porcellus; experiment: Effective drug concentration (EC30) for negative chronotropic activity was determined; Range is from 0.064-0.075 (10e-6 M); format: functional
Cavia porcellus [12] = organism: Cavia porcellus; experiment: Effective drug concentration for negative inotropic activity was determined; Range is from 1.03-1.45 (10e-6 M); format: functional; procedure, shortened: as §1
Cavia porcellus [13] = organism: Cavia porcellus; experiment: Effective drug concentration for negative inotropic activity was determined; Range is from 5.99-7.13 (10e-6 M); format: functional, organism-based; procedure, shortened: as §1
Cavia porcellus [14] = organism: Cavia porcellus; experiment: Effective drug concentration for negative inotropic activity; Range is from 0.41-0.65 (10e-6 M); format: functional; procedure, shortened: as §1
Cavia porcellus [15] = organism: Cavia porcellus; experiment: Effective drug concentration for negative inotropic activity was determined; Range is from 1.35-2.23 (10e-6 M); format: functional, organism-based; procedure, shortened: as §1
Cavia porcellus [16] = organism: Cavia porcellus; experiment: Effective drug concentration for negative inotropic activity was determined; Range is from 0.53-0.64 (10e-6 M); format: functional; procedure, shortened: as §1
Cavia porcellus [17] = organism: Cavia porcellus; experiment: Effective drug concentration for negative inotropic activity was determined; Range is from 0.23-0.43 (10e-6 M); format: functional; procedure, shortened: as §1
Cavia porcellus [18] = organism: Cavia porcellus; experiment: Effective drug concentration for negative inotropic activity was determined; Range is from 0.18-0.30 (10e-6 M); format: functional; procedure, shortened: as §1
Cavia porcellus [19] = organism: Cavia porcellus; experiment: Effective drug concentration for negative inotropic activity was determined; Range is from 0.46-0.92 (10e-6 M); format: functional; procedure, shortened: as §1
Cavia porcellus [20] = organism: Cavia porcellus; experiment: Effective drug concentration for negative inotropic activity; format: functional; procedure, shortened: as §1
Cavia porcellus [21] = organism: Cavia porcellus; experiment: Effective drug concentration for negative inotropic activity was determined; Range is from 3.67-4.52 (10e-6 M); format: functional, organism-based; procedure, shortened: as §1
Cavia porcellus [22] = organism: Cavia porcellus; experiment: Effective drug concentration for negative inotropic activity was determined; Range is from 0.65-1.05 (10e-6 M); format: functional; procedure, shortened: as §1
Cavia porcellus [23] = organism: Cavia porcellus; experiment: Effective drug concentration for negative inotropic activity was determined; Range is from 1.67-2.83 (10e-6 M); format: functional, organism-based; procedure, shortened: as §1
Cavia porcellus [24] = organism: Cavia porcellus; experiment: Effective drug concentration for negative inotropic activity was determined; Range is from 1.35-2.05 (10e-6 M); format: functional, organism-based; procedure, shortened: as §1
Cavia porcellus [25] = organism: Cavia porcellus; experiment: Effective drug concentration for negative inotropic activity was determined; Range is from 0.43-0.56 (10e-6 M); format: functional; procedure, shortened: as §1

Row | SMILES | Decrease (Cavia porcellus [1]) | Decrease (Cavia porcellus [2]) | inhibition at 50 µM (Cavia porcellus [4]) | also measured
1 | CC1=Cn2c(noc2=O)C(O)(c2ccc(Cl)cc2)S1 (centres undefined) | 71% | 11% | 15% | EC50 (Cavia porcellus [3]): 1720 nM
2 | CC1=CSC(O)(c2cccc(C)c2)c2noc(=O)n21 (centres undefined) | 89% | 10% | 12% | EC50 (Cavia porcellus [5]): 720 nM
3 | CC1=CSC(O)(c2ccc(C#N)cc2)c2noc(=O)n21 (centres undefined) | 76% | 30% | 13% | EC50 (Cavia porcellus [6]): 760 nM
4 | CC1=CSC(O)(c2ccc(-c3ccccc3)cc2)c2noc(=O)n21 (centres undefined) | 71% | 18% | 9% | EC50 (Cavia porcellus [7]): 2650 nM
5 | CC1=C(C)n2c(noc2=O)C(O)(c2ccc(Cl)cc2)S1 (centres undefined) | 70% | 19% | 28% | EC50 (Cavia porcellus [8]): 1420 nM
6 | COc1ccc(C2(O)SC=C(C)n3c2noc3=O)cc1 (centres undefined) | 76% | 12% | 18% | EC50 (Cavia porcellus [9]): 520 nM
7 | COc1ccc([C@@H]2Sc3ccccc3N(CCN(C)C)C(=O)[C@@H]2OC(C)=O)cc1 [DILTIAZEM] | 78% | 94% | 88% | EC50 (Cavia porcellus [10]): 790 nM; EC30 (Cavia porcellus [11]): 0.07 µM
8 | CC1=CSC(O)(c2ccc(F)cc2)c2noc(=O)n21 (centres undefined) | 74% | 10% | 8% | EC50 (Cavia porcellus [12]): 1210 nM
9 | O=c1onc2n1C=CSC2(O)c1ccccc1 (centres undefined) | 74% | 14% | 11% | EC50 (Cavia porcellus [13]): 6.58 µM
10 | O=c1onc2n1-c1ccccc1SC2(O)c1ccc(Cl)cc1 (centres undefined) | 94% | 21% | 40% | EC50 (Cavia porcellus [14]): 520 nM
11 | CC1=CSC(O)(c2cccc([N+](=O)[O-])c2)c2noc(=O)n21 (centres undefined) | 68% | 13% | 19% | EC50 (Cavia porcellus [15]): 1760 nM
12 | CC1=CSC(O)(c2ccc(C)cc2)c2noc(=O)n21 (centres undefined) | 82% | 13% | 5% | EC50 (Cavia porcellus [16]): 570 nM
13 | CC1=CSC(O)(c2ccc(Br)cc2)c2noc(=O)n21 (centres undefined) | 97% | 18% | 12% | EC50 (Cavia porcellus [17]): 320 nM
14 | CC1=CSC(O)(c2ccccc2)c2noc(=O)n21 (centres undefined) | 95% | 14% | 4% | EC50 (Cavia porcellus [18]): 230 nM
15 | CC1=CSC(O)(c2cccc(Cl)c2)c2noc(=O)n21 (centres undefined) | 88% | 34% | 17% | EC50 (Cavia porcellus [19]): 650 nM
16 | COC1(c2ccc(Cl)cc2)SC=C(C)n2c1noc2=O (centres undefined) | 62% | 22% | 14% | EC50 (Cavia porcellus [20]): 1540 nM
17 | CC1=CSC(OCC(C)C)(c2ccc(Cl)cc2)c2noc(=O)n21 (centres undefined) | 83% | 15% | 37% | EC50 (Cavia porcellus [20]): 560 nM
18 | O=c1onc2n1C=CSC2(O)c1ccc(Cl)cc1 (centres undefined) | 78% | 7% | 10% | EC50 (Cavia porcellus [21]): 4.07 µM
19 | CC1=CSC(O)(c2ccc(Cl)cc2)c2noc(=O)n21 (centres undefined) | 80% | 18% | 26% | EC50 (Cavia porcellus [22]): 800 nM
20 | CC1=CSC(O)(c2cccc(C(F)(F)F)c2)c2noc(=O)n21 (centres undefined) | 96% | 20% | 37% | EC50 (Cavia porcellus [23]): 2170 nM
21 | CC1=CSC(O)(c2ccc([N+](=O)[O-])cc2)c2noc(=O)n21 (centres undefined) | 73% | 16% | 19% | EC50 (Cavia porcellus [24]): 1650 nM
22 | COc1cccc(C2(O)SC=C(C)n3c2noc3=O)c1 (centres undefined) | 86% | 16% | 10% | EC50 (Cavia porcellus [25]): 490 nM
